According to ChEMBL document CHEMBL1158364, “Synthesis and pharmacological evaluation of 2(3H)-furanones and 2(3H)-pyrrolones, combining analgesic and anti-inflammatory properties with reduced gastrointestinal toxicity and lipid peroxidation” (Eur J Med Chem, 2009):

Assays:
Rattus norvegicus [1] = test: Antiinflammatory activity in Wistar rat assessed as inhibition of carrageenan-induced paw odema at 20 mg/kg, po pretreated 30 mins pre-carrageenan challenge measured after 3 hrs relative to control; type: functional
In short: (§1)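 Wistar rats of either sex, 180–200 g, six per group; vehicle 0.5% CMC given orally. […] in sterile 0.9% NaCl, 0.1 mL, injected sub-plantar into the right hind paw 30 min after dosing. Paw volume read by saline-displacement plethysmometer at 2 and 3 h. % inhibition = (Vc−Vt)/Vc × 100.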

Rattus norvegicus [2] = test: Antiinflammatory activity in Wistar rat assessed as inhibition of carrageenan-induced paw odema at 20 mg/kg, po pretreated 30 mins pre-carrageenan challenge measured after 2 hrs relative to control; type: functional; in short: as §1
Rattus norvegicus [3] = test: Gastrointestinal toxicity in albino rat assessed ulcer index at 60 mg/kg, po after 17 hrs; type: organism-based; parameters: dose 60 mg/kg, route oral; settings: in vivo
In short: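 Fasted albino rats (150–200 g; food, not water, withheld 24 h), groups of six, dosed orally at 60 mg/kg; controls got 1% methyl cellulose suspension. Normal diet for 17 h, then sacrifice. Stomach opened along greater curvature, washed, mucosa scored under magnifying glass (0.5 redness to 3.0 for >5 ulcers); severity index = treated group mean score minus control mean.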

Gastric mucosa = test: Inhibition of lipid peroxidation assessed as malondialdehyde level per mg of protein in gastric mucosa isolated from albino rat treated 60 mg/kg, po by UV spectrophotometry; type: functional
In short: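 After the ulcer scoring, gastric mucosa was scraped and homogenized in 1.8 mL ice-cold 1.15% KCl. Supernatant (1 mL) received 0.5 mL 30% TCA and 0.5 mL 0.8% TBA, then was heated 30 min at 80 °C. Tubes were chilled 10 min on ice and centrifuged 3000 rpm for 15 min before absorbance was read (TBARS/MDA, Ohkawa method).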

Mus musculus [4] = test: Central analgesic activity in Swiss albino mouse assessed as reaction time required to elicit thermal stimulus-induced hind paw licking at 20 mg/kg, po after 60 mins by Turner hotplate method; type: functional
In short: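 Swiss albino mice of either sex, 25–30 g, six per group. Compounds given orally in 1% CMC; controls received vehicle only. Hot plate held at 53 ± 0.5 °C. Reaction time is the interval from placement on the plate to hind-paw licking or jumping. Measured before dosing (0 min) and 1 h after oral dosing.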

Mus musculus [5] = test: Peripheral analgesic activity in Swiss albino mouse assessed as inhibition of acetic acid-induced writhing response at 20 mg/kg, po pretreated 1 hr before acetic acid challenge; type: functional; parameters: scale not given: the % may be the effect or the level left
In short: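 Swiss albino mice of either sex, 25–30 g, housed singly and habituated 30 min in the test cage. Compounds given orally in 1% CMC; controls received 1% CMC. One hour after dosing, 0.10 mL 1% acetic acid was given i.p. Writhes were counted over 30 min and % protection derived versus control.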

For `O=C1OC(c2ccc(Cl)cc2)=C/C1=C\c1ccccc1[N+](=O)[O-]`, which inhibition in vivo at 20 mg/kg (Rattus norvegicus [1]) is on record?
The inhibition in vivo at 20 mg/kg was 18.5%.

And the inhibition in vivo at 20 mg/kg (Rattus norvegicus [2])?
Its inhibition in vivo at 20 mg/kg is 4%.

What about the UI (Rattus norvegicus [3]) of the same compound?
Its UI is 0.6.

What about the Activity (Gastric mucosa) of the same compound?
The Activity was 0.429 nmol/mg protein.

`COc1ccc(/C=C2\C=C(c3ccc(Cl)cc3)OC2=O)cc1OC` was tested. Which inhibition in vivo at 20 mg/kg (Rattus norvegicus [1]) did it give?
The inhibition in vivo at 20 mg/kg was 36%.

What about the inhibition in vivo at 20 mg/kg (Rattus norvegicus [2]) of the same compound?
The inhibition in vivo at 20 mg/kg was 9.33%.

What about the UI (Rattus norvegicus [3]) of the same compound?
Its UI is 0.3.

What about the Activity (Gastric mucosa) of the same compound?
The Activity was 0.533 nmol/mg protein.

How did the inhibition in vivo at 20 mg/kg (Rattus norvegicus [1]) turn out when `O=C1OC(c2ccc(Cl)cc2)=C/C1=C\c1ccc([N+](=O)[O-])cc1` was run?
The inhibition in vivo at 20 mg/kg was 36%.

And the inhibition in vivo at 20 mg/kg (Rattus norvegicus [2])?
Its inhibition in vivo at 20 mg/kg is 4%.

And the UI (Rattus norvegicus [3])?
Its UI is 0.4.

And the Activity (Gastric mucosa)?
Its Activity is 0.549 nmol/mg protein.

What does the source list for `O=C1OC(c2ccc(Cl)cc2)=C/C1=C\c1ccc(F)cc1`?
inhibition in vivo at 20 mg/kg (Rattus norvegicus [1]): 70.4%; inhibition in vivo at 20 mg/kg (Rattus norvegicus [2]): 41.3%; UI (Rattus norvegicus [3]): 0.4; Activity (Mus musculus [4]): 12.9 s; Activity (Mus musculus [5]): 50.6%; Activity (Gastric mucosa): 0.329 nmol/mg protein

With `COc1ccc(/C=C2\C=C(c3ccc(Cl)cc3)OC2=O)cc1` as the compound, how does the inhibition in vivo at 20 mg/kg (Rattus norvegicus [1]) read?
Its inhibition in vivo at 20 mg/kg is 32.3%.

What about the inhibition in vivo at 20 mg/kg (Rattus norvegicus [2]) of the same compound?
The inhibition in vivo at 20 mg/kg was 4%.

And the UI (Rattus norvegicus [3])?
Its UI is 0.5.

What about the Activity (Gastric mucosa) of the same compound?
The Activity was 0.545 nmol/mg protein.

What does the source list for `COc1cc(/C=C2\C=C(c3ccc(Cl)cc3)N(Cc3ccccc3)C2=O)ccc1O`?
inhibition in vivo at 20 mg/kg (Rattus norvegicus [1]): 42%; inhibition in vivo at 20 mg/kg (Rattus norvegicus [2]): 36%; UI (Rattus norvegicus [3]): 0.5; Activity (Gastric mucosa): 0.558 nmol/mg protein

Which results are given for `O=C1OC(c2ccc(Cl)cc2)=C/C1=C\c1ccccc1`?
inhibition in vivo at 20 mg/kg (Rattus norvegicus [1]): 36%; inhibition in vivo at 20 mg/kg (Rattus norvegicus [2]): 18.9%; UI (Rattus norvegicus [3]): 0.9; Activity (Gastric mucosa): 0.522 nmol/mg protein

Which inhibition in vivo at 20 mg/kg (Rattus norvegicus [1]) does the source give for `O=C1OC(c2ccc(Cl)cc2)=C/C1=C\c1ccccc1Cl` here?
The inhibition in vivo at 20 mg/kg was 81.5%.

What about the inhibition in vivo at 20 mg/kg (Rattus norvegicus [2]) of the same compound?
Its inhibition in vivo at 20 mg/kg is 62.7%.

What about the UI (Rattus norvegicus [3]) of the same compound?
The UI was 0.2.

And the Activity (Mus musculus [4])?
The Activity was 12.69 s.

What about the Activity (Mus musculus [5]) of the same compound?
Its Activity is 53.01%.

And the Activity (Gastric mucosa)?
The Activity was 0.494 nmol/mg protein.

Which inhibition in vivo at 20 mg/kg (Rattus norvegicus [1]) does the source give for `COc1cc(/C=C2\C=C(c3ccc(Cl)cc3)OC2=O)ccc1OC(C)=O` here?
The inhibition in vivo at 20 mg/kg was 37%.

What about the inhibition in vivo at 20 mg/kg (Rattus norvegicus [2]) of the same compound?
The inhibition in vivo at 20 mg/kg was 24%.

And the UI (Rattus norvegicus [3])?
Its UI is 0.3.

And the Activity (Gastric mucosa)?
The Activity was 0.597 nmol/mg protein.

With `O=C1/C(=C/c2ccc([N+](=O)[O-])cc2)C=C(c2ccc(Cl)cc2)N1Cc1ccccc1` as the compound, how does the inhibition in vivo at 20 mg/kg (Rattus norvegicus [1]) read?
The inhibition in vivo at 20 mg/kg was 19.8%.

What about the inhibition in vivo at 20 mg/kg (Rattus norvegicus [2]) of the same compound?
Its inhibition in vivo at 20 mg/kg is 12%.

And the UI (Rattus norvegicus [3])?
The UI was 0.4.

And the Activity (Gastric mucosa)?
The Activity was 0.403 nmol/mg protein.

Which results are given for `O=C1OC(c2ccc(Cl)cc2)=C/C1=C\c1ccc(Cl)cc1Cl`?
inhibition in vivo at 20 mg/kg (Rattus norvegicus [1]): 72.6%; inhibition in vivo at 20 mg/kg (Rattus norvegicus [2]): 53.3%; UI (Rattus norvegicus [3]): 0.1; Activity (Mus musculus [4]): 11.86 s; Activity (Mus musculus [5]): 49.39%; Activity (Gastric mucosa): 0.388 nmol/mg protein

With `O=C1OC(c2ccc(Cl)cc2)=C/C1=C\c1ccc(Cl)cc1` as the compound, how does the inhibition in vivo at 20 mg/kg (Rattus norvegicus [1]) read?
Its inhibition in vivo at 20 mg/kg is 69.1%.

And the inhibition in vivo at 20 mg/kg (Rattus norvegicus [2])?
The inhibition in vivo at 20 mg/kg was 40%.

What about the UI (Rattus norvegicus [3]) of the same compound?
Its UI is 0.2.

And the Activity (Mus musculus [4])?
The Activity was 12.67 s.

And the Activity (Mus musculus [5])?
The Activity was 44.57%.

And the Activity (Gastric mucosa)?
Its Activity is 0.403 nmol/mg protein.

How did the inhibition in vivo at 20 mg/kg (Rattus norvegicus [1]) turn out when `O=C1/C(=C/c2ccc(F)cc2)C=C(c2ccc(Cl)cc2)N1Cc1ccccc1` was run?
Its inhibition in vivo at 20 mg/kg is 89.5%.

And the inhibition in vivo at 20 mg/kg (Rattus norvegicus [2])?
The inhibition in vivo at 20 mg/kg was 58.7%.

And the UI (Rattus norvegicus [3])?
Its UI is 0.2.

What about the Activity (Mus musculus [4]) of the same compound?
Its Activity is 13.3 s.

What about the Activity (Mus musculus [5]) of the same compound?
Its Activity is 59.03%.

What about the Activity (Gastric mucosa) of the same compound?
The Activity was 0.401 nmol/mg protein.

What does the source list for `O=C1/C(=C/c2ccccc2)C=C(c2ccc(Cl)cc2)N1Cc1ccccc1`?
inhibition in vivo at 20 mg/kg (Rattus norvegicus [1]): 37%; inhibition in vivo at 20 mg/kg (Rattus norvegicus [2]): 24%; UI (Rattus norvegicus [3]): 0.6; Activity (Gastric mucosa): 0.605 nmol/mg protein

Which inhibition in vivo at 20 mg/kg (Rattus norvegicus [1]) does the source give for `O=C1/C(=C/c2ccc(Cl)cc2)C=C(c2ccc(Cl)cc2)N1Cc1ccccc1` here?
Its inhibition in vivo at 20 mg/kg is 88.9%.

What about the inhibition in vivo at 20 mg/kg (Rattus norvegicus [2]) of the same compound?
The inhibition in vivo at 20 mg/kg was 58.7%.

What about the UI (Rattus norvegicus [3]) of the same compound?
The UI was 0.1.

What about the Activity (Mus musculus [4]) of the same compound?
The Activity was 11.55 s.

And the Activity (Mus musculus [5])?
Its Activity is 57.83%.

What about the Activity (Gastric mucosa) of the same compound?
The Activity was 0.31 nmol/mg protein.

What does the source list for `CC(C)Cc1ccc(C(C)C(=O)O)cc1` (configuration not stated) [IBUPROFEN]?
inhibition in vivo at 20 mg/kg (Rattus norvegicus [1]): 89.5%; inhibition in vivo at 20 mg/kg (Rattus norvegicus [2]): 80.9%; UI (Rattus norvegicus [3]): 0.9; Activity (Mus musculus [4]): 14.4 s; Activity (Mus musculus [5]): 65.06%
